In the library only some 2.2% were active in any assay of this set; here they are far more common.
SKN-1 block: C. elegans SKN-1 inhibition; C. elegans VP596 Pgst-4::GFP/RFP ratio, acrylamide-induced, 24 h; inhibition, % at 21.8 µM; 360,000 compounds, 0.49% hits; AID 624304;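 active = interference check ratio from 0.5 to 1.5 plus GFP to RFP signal ratio inhibition reaching or exceeding a fixed threshold, cut at about 30% in these data, passing the limit was not always enough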
MT1-MMP act inh: inhibitors of human MT1-MMP activation; P50281; HT1080 RFP-PRO-GFP cells, GFP/RFP ratio fluorescence, overnight; percent of plate control window, DMSO zero; GFP/RFP ratio change, % at 20 µM; 360,000 compounds, 0.061% hits; AID 651647;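 active = GFP/RFP ratio change of at least 30% with cell ATP level not reduced by more than half and red fluorescence within 50% of control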
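Test system: HT1080 RFP-PRO-GFP cells; Benchmarks: DMSO and RFP-L50D-GFP cell wells; Timing: cells overnight before dosing, compound overnight, 37 °C, 5% CO2; Compound: one 20 µM compound dose with 1% DMSO; Read-out: GFP/RFP fluorescence ratio.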
proKLK7 act: activates the human kallikrein-7 zymogen; purified proKLK7, EDANS-DABCYL substrate fluorescence; 100% is mature enzyme control, 0% vehicle; AID 652039; activation, % at 7 µM; P49862; 370,000 compounds, 0.9% hits;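 active = activation above the mean of all tested compounds plus 3 SD, computed per campaign excluding outliers beyond control limits, cut at about 13% in these data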
DDE Tn6 FP inh: disrupts Tn6 cyclic peptide binding to fibrin D-Dimer-E complex | P02675 | Fibrin DD(E) TRITC-Tn6 fluorescence polarization displacement | inhibition, % at 8.3 µM | 370,000 compounds, 0.21% hits | AID 720509;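 active = inhibition above a per-campaign cutoff: mean of compounds within control limits plus 3 SD, cut at about 15% in these data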;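 also: 0% = median of all compound wells on the plate and 100% = blocking peptide control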
Neddylation inh: cullin neddylation inhibition. calls only at 25 µM. P61081+Q13564. 360,000 compounds, 0.58% hits. TR-FRET cullin neddylation, biochemical; in the data active = inhibition above about 36%
Target sequence (P61081 whole entry, looked up): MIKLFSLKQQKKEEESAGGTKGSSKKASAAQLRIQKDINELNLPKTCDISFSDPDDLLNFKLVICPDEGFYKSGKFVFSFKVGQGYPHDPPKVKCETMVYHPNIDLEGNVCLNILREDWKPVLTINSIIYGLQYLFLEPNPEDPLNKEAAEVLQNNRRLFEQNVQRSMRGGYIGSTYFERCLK
Target sequence (Q13564 whole entry, looked up): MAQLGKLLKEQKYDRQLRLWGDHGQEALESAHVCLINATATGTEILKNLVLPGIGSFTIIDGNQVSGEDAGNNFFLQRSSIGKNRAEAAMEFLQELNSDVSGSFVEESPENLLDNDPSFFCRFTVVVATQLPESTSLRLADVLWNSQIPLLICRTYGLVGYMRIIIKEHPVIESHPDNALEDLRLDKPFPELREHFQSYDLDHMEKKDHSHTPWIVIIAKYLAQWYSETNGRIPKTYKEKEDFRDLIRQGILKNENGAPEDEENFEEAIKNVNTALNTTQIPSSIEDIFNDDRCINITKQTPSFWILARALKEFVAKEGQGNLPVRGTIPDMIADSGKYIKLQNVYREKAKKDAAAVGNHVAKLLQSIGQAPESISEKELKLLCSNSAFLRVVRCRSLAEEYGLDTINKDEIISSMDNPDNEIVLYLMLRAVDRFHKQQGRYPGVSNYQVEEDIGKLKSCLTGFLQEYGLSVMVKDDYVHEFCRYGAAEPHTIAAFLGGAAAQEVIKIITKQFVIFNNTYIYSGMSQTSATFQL
DDE Tn7 FP inh: DD(E)-Tn7 binding inhibition, primary FP screen; 370,000 compounds, 0.13% hits; AID 720508; inhibition, % at 8.3 µM; FP displacement of FITC-Tn7 peptide from fibrin DD(E); 0% = median of compound wells per plate; P02675;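 active = inhibition above the mean of compounds falling within the control limits plus 3 SD of them, cut at about 14% in these data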;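 also: 0% = plate median of compound wells and 100% = 10 µM Aha-Tn7 peptide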
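Measure: % inhibition scaled between sample-field median and high-control FP; Test system: human fibrin DD(E); Quantity: 2 µM final DD(E) protein; Doses: one dose, 8.3 µM nominal; Schedule: compound with protein 10 min, then 3 h after probe, room temperature; Detection: fluorescence polarization; Medium: Tris buffer with calcium and detergent, pH 7.8.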
Neddyl inh conf: cullin neddylation inhibition, confirmation | shares compounds with Neddylation inh | TR-FRET cullin neddylation biochemical assay | calls only at 25 µM | 1,800 compounds, 13% hits; in the data active = inhibition above about 40%;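 also: neddylation substrate is the cullin 1 ring ligase complex with SKP2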
An asterisk follows results filed as active; i = inactive; · = no result given; + = active, no number.

SMILES	SKN-1 block	MT1-MMP act inh	proKLK7 act	DDE Tn6 FP inh	Neddylation inh	DDE Tn7 FP inh	Neddyl inh conf
CCCCc1cc(=O)oc2cc(OC3CCCCC3=O)ccc12 (stereo unspecified)	8	-3	0	-2	+	5	i
CCN(CC)S(=O)(=O)c1cccc(-c2cn3cc(C)ccc3n2)c1	12	10	-1	-2	+	3	i
CS(=O)(=O)Nc1ccc2c(c1)[C@H]1C[C@H](CC(=O)NCc3ccccc3)O[C@H](CO)[C@H]1O2	-3	1	0	-5	i	-1	·
CC(=O)Nc1ccc(NC(=O)COC(=O)/C=C/c2ccc3c(c2)OCO3)cc1	-5	2	-20	0	·	5	·
N#CC1=C(N)Oc2c(ccc3cccnc23)C1c1cccnc1 (stereo unspecified)	9	-20	-36	1	+	-8	i
CN(CC(=O)Nc1ccccc1Cl)C(=O)COC(=O)c1ccc(-c2ccc(O)cc2)cc1	11	2	0	-1	+	-3	·
N#CC1=C(N)N(c2ccc(Br)cc2)C2=C(C(=O)CCC2)C1c1cccnc1 (stereo unspecified)	4	·	1	9	+	2	i
COc1cc(Br)cc(/C=N/NC(=O)Cc2ccccc2)c1O	-3	3	-47	4	+	1	i
CC(C)(C)n1nnnc1SCC(=O)Nc1nn(-c2ccccc2)nc1C(N)=O	-10	2	1	-4	+	1	i
CC(C)CNc1oc(-c2ccccc2Cl)nc1C#N	10	2	0	-4	+	-2	i
Cc1nc(C(=O)NNC(=O)c2ccccc2Cl)c(C(F)(F)F)o1	8	3	0	4	i	4	·
CCN(C(=O)COC(=O)c1ccccc1Cc1ccccc1)C1CCS(=O)(=O)C1 (stereo unspecified)	27	-3	0	0	i	1	·
CCOC(=O)c1cnc(SCC(=O)OCC(=O)NC2CCS(=O)(=O)C2)nc1N (stereo unspecified)	-11	2	0	-8	i	-6	·
Cc1ccc(/C=C/C(=O)N2CCc3ccccc32)o1	-1	-3	0	-4	i	2	·
O=C(Nc1cc(C(F)(F)F)ccc1N1CCCCC1)C1=COCCO1	39*	0	0	3	i	-4	·
CCOc1cc(S(=O)(=O)NCc2ccco2)c(OCC)cc1-n1cnnn1	11	3	0	-5	+	7	·
C/C=C(\C)C(=O)O[C@H](c1cc2ccc(=O)oc2cc1OC)[C@@H](O)C(C)(C)O	-9	-1	1	3	+	2	i
N#Cc1c(SC(C(=O)O)c2ccccc2)nc2c(c1-c1cccs1)CCCC2 (stereo unspecified)	-6	-4	1	0	i	2	·
O=C(Nc1ccccc1N1CCCCC1)c1ccco1	0	0	0	3	i	2	·
c1cn2c(-c3ccoc3)cncc2n1	29	-2	-2	1	+	5	+
CC1CCC/C(=C\Nc2ccc3c(c2)OCO3)C1=O (stereo unspecified)	-38	-1	0	11	i	4	·
Cc1cc(=O)oc2cc(OCC(=O)N3CCCC3)ccc12	6	1	-2	-2	+	1	i
Cc1cccc(C2c3[nH]c4ccccc4c3CCN2C(=O)c2cc3c([nH]c2=O)CCCC3)n1 (stereo unspecified)	6	-2	-1	-7	i	-4	·
COc1ccc2oc(C(=O)OC(C)C(=O)N3CCC(C)CC3)c(C)c2c1 (stereo unspecified)	9	2	4	11	·	-2	·
Cc1cc(NS(=O)(=O)c2ccc(NC(=O)c3cc(-c4ccccc4Cl)nc4ccccc34)cc2)no1	-4	4	0	0	i	1	·
SMILES	SKN-1 block	MT1-MMP act inh	proKLK7 act	DDE Tn6 FP inh	Neddylation inh	DDE Tn7 FP inh	Neddyl inh conf
COc1cc2cc(C(=O)N/N=C/c3ccc(F)cc3)[nH]c2cc1OC	-5	8	4	-2	+	7	i
O=C(O)c1cc(N2CCCCC2)nc2ccccc12	-9	-5	2	-5	+	4	+
COc1cccc(/C=C/C(=O)OCC(=O)NCc2ccco2)c1	6	2	3	2	+	4	i
O=c1c2c(nc3c(-c4ccccc4)c[nH]n13)CCCC2	13	3	-14	7	+	0	·
c1cn2c(Nc3ccc4c(c3)OCCO4)c(-c3ccc(N4CCOCC4)cc3)nc2cn1	2	3	1	1	+	1	i
Cc1coc2c(C)c3oc(=O)cc(-c4ccccc4)c3cc12	11	0	-1	-2	i	-3	·
c1ccc2nc(N3CCCC3)c(N3CCCC3)nc2c1	5	-2	2	2	+	-2	·
COc1ccc(-c2cc3ccc(OCC(N)=O)cc3oc2=O)cc1OC	-2	5	1	8	+	-4	i
Cc1cc(=O)n2[nH]c(-c3ccccc3)cc2n1	33	0	-3	4	+	-5	i
COC(=O)c1nc(-c2ccccc2)n[nH]1	-3	2	0	8	i	3	·
CCOc1ccc2oc(C(=O)NCC3CCCO3)c(C)c2c1 (stereo unspecified)	18	-4	0	4	+	-3	+
Cc1ccc(Cn2c(=N)c(C(=O)NCCN3CCOCC3)cc3c(=O)n4ccccc4nc32)cc1	6	4	1	-12	+	5	+
Cc1nc2scc(C)n2c(=O)c1S(=O)(=O)NCC1CCN(Cc2ccc(Cl)cc2)CC1	4	0	5	3	+	-7	i
Cc1cc(N2CCN(C)CC2)nc2ccc(NC(=O)CCC(=O)NCCC3=CCCCC3)cc12	-4	4	1	-2	+	7	i
COc1ccc(OC)c(/C=C/C(=O)OCC(=O)Nc2cccc(C(C)=O)c2)c1	0	-1	7	2	·	-7	·
COc1ccc(-c2nnc(N(C)C(=O)C3CCCO3)s2)cc1 (stereo unspecified)	-6	7	2	0	i	3	·
CN(C(=O)CSc1nnc2ccccn12)c1c(N)n(Cc2ccccc2)c(=O)[nH]c1=O	-8	1	0	1	i	0	·
CCOc1ccc(C=NCC(O)c2ccccc2)cc1 (stereo unspecified)	12	0	-1	-4	i	6	·
CCOc1ccc(NC(=O)COC(=O)c2ccc3ncsc3c2)cc1OCC	-7	4	0	3	+	5	i
